The subject of experiment [1] is panel of 11 glioma models including a patient-derived model [GBM10]. Kind of experiment: SRB cytotoxicity assay, panel of glioma models. The following applies: compared with U87 cells; Fig. S1. The experiment is classed as cell-based, human. (In general: The SRB assay estimates cell density from bound dye.)
In the next experiment the test system is p-Akt. The experiment is described as follows: p-Akt in GBM39 cells. It counts as cell-based. The note with it: Homo sapiens, GBM39, read-out: nadir p-Akt inhibition relative to the control.
The next experiment deals with U87 cells. The experiment is described as follows: Flow cytometric cell cycle analysis. It counts as cell-based, human. The following applies: 24 h. Background: Flow cytometry measures light scatter and fluorescence of single cells or particles in a stream.
Experiment [2] relates to p-Erk in intracerebral U87 brain tumors. Kind of experiment: In vivo pharmacodynamics: p-Erk in brain tumor. Details: species or system mouse. In outline:
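NIH Swiss nude mice carried U87 cells (10^6 in 10 μl PBS) implanted stereotactically into the caudate putamen. Test compound was given as an IV tail-vein bolus of 5 or 25 mg/kg, or 25 mg/kg 1 h after oral EGFR inhibitor (200 mg/kg). Tumours were collected from 5 min to 10 h (17 h with co-dosing) and lysed at 20 μl buffer/mg. Phospho/total Akt and Erk were measured by MSD as percent of control, at least three mice per time point. ABEC was reported in %-h.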

Marks after values point to notes of the source that are not given here.

Consider one molecule from publication PMC4013241 (Molecular cancer therapeutics, 2014).

A word on the inhibition: it is the percentage by which the read-out fell short of the control.

For the molecule `CN1CCN(c2ccc(Nc3ncc4cc(C#N)c(=O)n(C5CCCC5)c4n3)cc2)CC1` [ON123300], the “inhibition of cell proliferation in a panel of 11 glioma models” value in experiment [1] is reported as “quite comparable to that observed to U87 cells”. Moreover, in the experiment with p-Akt, the inhibition at 4 µM stood at 55%. In the experiment with U87 cells, the “increase in the percentage of cells in the G2/M phase vs control” value is reported as around 2.5 fold. In addition, in the experiment on U87 cells (6.3 μM ON123300 alone or with 13.3 μM GFN, control 10.4 ± 0.6%), the “percentage of cells in the G2/M phase” value was found to be 38.2 ± 01.4%. For the same molecule, in experiment [2] (ON123300 5 mg/kg IV, 5 min), the “p-Erk spike at 5 min” value was 159%. Moreover, in experiment [2] (ON123300 25 mg/kg IV), the “p-Erk maximum relative to baseline” value is listed as 161%. In addition, the “p-Erk, of control, at 17 h” value in experiment [2] (ON123300 25 mg/kg IV plus oral 200 mg/kg GFN, 17 h following the ON123300 dose) came to 80%. Further, the p-Erk peak activation in experiment [2] (ON123300 25 mg/kg IV plus oral 200 mg/kg GFN, at 5 min) is listed as 120%. For the same molecule, the “ABEC p-Erk” value in experiment [2] (ON123300 25 mg/kg IV plus oral 200 mg/kg GFN, below the baseline) was 273.9 %-h; in experiment [2] (ON123300 25 mg/kg IV, ABEC above the baseline), 144.1^# %_h; in experiment [2] (ON123300 25 mg/kg IV, above the baseline), 144 %-h.
